STAT3 activator: STAT3 signaling activation | U3A cells, IL-6 STAT3-luciferase reporter, luminescence; 100% = signal with IL-6 EC80 alone | activation (% of control), % at 5.6 µM | 0.91% of 190,000 active;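 active = activation above the screen-wide mean of compound activation plus 3 SD, cut at about 130% in these data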;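 note: 0% = background luminescence of wells with medium and substrate only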
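Test system: human U3A cells carrying STAT3-luciferase construct; control set: IL-6-only wells as 100% reference; timing: compound pre-incubation 1 h before IL-6, then 6 h stimulation at 37 °C; also added: IL-6 stimulus at 33 ng/mL final; evaluation: % activation versus median of IL-6-stimulated wells; detection: reporter luminescence signal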
AHR act: activators of human aryl hydrocarbon receptor | AHR-responsive luciferase reporter cells, luminescence | activation, % at 5 µM | 2.5% of 320,000 active; in the data active = activation above about 47%;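 note: 0% = vehicle wells and 100% = reference agonist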
Target sequence (P35869 whole entry, looked up): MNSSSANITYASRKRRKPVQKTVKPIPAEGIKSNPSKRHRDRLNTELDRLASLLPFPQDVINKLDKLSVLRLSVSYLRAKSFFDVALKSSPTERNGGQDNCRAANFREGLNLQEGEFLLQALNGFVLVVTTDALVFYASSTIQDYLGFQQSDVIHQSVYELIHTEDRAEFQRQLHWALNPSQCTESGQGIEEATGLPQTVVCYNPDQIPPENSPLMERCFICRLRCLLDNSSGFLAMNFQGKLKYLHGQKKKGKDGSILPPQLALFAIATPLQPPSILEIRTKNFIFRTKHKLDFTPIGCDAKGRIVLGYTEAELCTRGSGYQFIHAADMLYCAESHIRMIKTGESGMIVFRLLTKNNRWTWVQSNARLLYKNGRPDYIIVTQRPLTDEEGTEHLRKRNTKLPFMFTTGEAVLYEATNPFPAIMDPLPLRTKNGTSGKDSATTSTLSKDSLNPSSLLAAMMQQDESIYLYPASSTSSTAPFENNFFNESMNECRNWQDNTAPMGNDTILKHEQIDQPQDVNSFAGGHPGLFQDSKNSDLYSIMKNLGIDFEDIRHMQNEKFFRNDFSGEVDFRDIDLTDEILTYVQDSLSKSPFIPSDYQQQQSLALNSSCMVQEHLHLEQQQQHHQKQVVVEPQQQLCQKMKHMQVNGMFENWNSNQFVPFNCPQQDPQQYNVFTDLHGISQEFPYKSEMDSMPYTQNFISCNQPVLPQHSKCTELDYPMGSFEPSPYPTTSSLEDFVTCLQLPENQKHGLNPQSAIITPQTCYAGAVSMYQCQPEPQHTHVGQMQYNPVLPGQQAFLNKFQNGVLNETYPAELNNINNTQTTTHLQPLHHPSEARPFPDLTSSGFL
thrombin 1536: thrombin (human) inhibition; P00734; alpha-thrombin, Boc-VPR-AMC fluorogenic substrate cleavage; inhibition, % at 5 µM; 0.26% of 220,000 active; AID 1046;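 active = inhibition at or above 40%; inactive = inhibition below 40%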;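 note: 0% = enzyme with no compound and 100% = wells without enzyme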
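Material: Human alpha-thrombin protein | Buffer or medium: pH 7.5 Tris-saline with Tween 20 | Reagent: Boc-VPR-AMC substrate, 15 µM final | Schedule: Reaction at ambient temperature | Detection: AMC fluorescence at 355 nm excitation and 460 nm emission | Evaluation: Percent inhibition scaled between no-compound controls and no-enzyme blanks | Controls: no-compound enzyme wells and no-enzyme blanks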
FXIIa inh: factor XIIa (human) inhibition | purified FXIIa, Boc-QGR-AMC fluorogenic substrate, 2 h | 0.3% of 220,000 active | AID 800 | P00748 | inhibition, % at 5 µM; in the data active = inhibition above about 40%;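 note: 0% = enzyme with no compound and 100% = blank without enzyme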
KLK5 inh: kallikrein 5 (human) inhibition; recombinant hK5, fluorogenic AMC substrate cleavage; inhibition, % at 5 µM; 0.59% of 210,000 active; AID 873;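 active = inhibition of 40% or more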;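 note: 0% = enzyme controls without compound and 100% = no-enzyme blanks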
FXIa inh: factor XIa (human) inhibition; P03951; purified FXIa, Boc-Glu-Ala-Arg-AMC fluorogenic substrate; inhibition, % at 5 µM; 0.14% of 220,000 active;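 active = inhibition of at least 40%; inactive = inhibition below 40%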;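 note: fluorescence of freed AMC excited at 355 nm; 0% = enzyme without compound and 100% = no enzyme blank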
AHR act confirm: human AHR activation, confirmation; shares compounds with AHR act; human cells, AHR-responsive luciferase reporter, luminescence; activation, % at 9 µM; 87% of 2,300 active; AID 2845; in the data active = activation above about 49%;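 note: HepG2 hepatoma cells carrying a DRE-driven firefly luciferase reporter; 0% = vehicle wells and 100% = reference agonist wells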
PXR act counter: PXR activation, counter-screen for AHR activators; shares compounds with AHR act; cell-based PXR reporter, luciferase luminescence; activation, % at 11.6 µM; 88% of 2,300 active; in the data active = activation above about 11%;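 note: human hepatoma DPX-2 cells expressing full-length human PXR; 0% = DMSO and 100% = reference agonist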
* marks the source's active call; other numbers are inactive results; nt = not tested or not shown. Hits are enriched below; roughly 3.5% of the tested compounds scored in any of these assays.

SMILES	STAT3 activator	AHR act	thrombin 1536	FXIIa inh	KLK5 inh	FXIa inh	AHR act confirm	PXR act counter
Cc1cc(C)c2[nH]c(O)c(N=NC3=NC(=O)CS3)c2c1	nt	95*	-6	7	2	0	118*	16*
Cn1c(/C=N/Nc2nc3ccccc3[nH]2)nc2ccccc21	118	88*	3	10	-1	4	60*	9
Clc1ccccc1N/N=C/c1ccc2c(c1)OCO2	106	80*	3	30	-5	22	66*	35*
Cn1nc(C(F)(F)F)cc1C(=O)Nc1ccc(-c2ccno2)cc1	nt	-3	nt	nt	nt	nt	nt	nt
CC(C)CN1CCC(=O)N(CCSc2ccc(Br)cc2)CC1	nt	4	-4	3	5	20	nt	nt
c1cn(CCCNc2ncnc3sc4c(c23)CCC4)cn1	105	128*	-6	-7	-4	-6	92*	18*
O=C(Nc1ccc(F)cc1)c1oc2ccccc2c1NC(=O)C1CCCC1	78	91*	-5	5	1	-9	136*	36*
CCCCNC(=S)N(C)/N=C/c1ccc2c(c1)OCO2	95	159*	-1	0	2	4	68*	26*
CSCc1c(C(=O)Nc2ccc3c(c2)OCO3)oc2ccccc12	nt	92*	nt	nt	nt	nt	109*	45*
CC(C)c1ccc(NC(=O)CCN2C(=O)[C@@H]3Cc4ccccc4CN3C2=O)cc1	nt	89*	nt	nt	nt	nt	1	97*
Cn1c(-c2ccsc2)c(-c2cccs2)c2cc(-c3ccc4[nH]ccc4c3)ccc21	nt	35	nt	nt	nt	nt	nt	nt
O=C(COc1cccc(F)c1)Nc1nc(-c2ccncc2)cs1	nt	10	nt	nt	nt	nt	nt	nt
CC(=O)N(Cc1c(C)nn(-c2ccccc2)c1Cl)c1ccc(Cl)cc1	99	3	-4	9	11	-6	nt	nt
CC(C)(C)c1ccc(C(=O)N/C(N)=N/c2nc3ccccc3o2)cc1	98	12	2	14	-1	2	nt	nt
COc1cc(/C=C/C(=O)OCC(=O)N(C)CC(=O)Nc2ccc(F)cc2)ccc1OC(F)F	nt	0	nt	nt	nt	nt	nt	nt
Cc1ccc2nc(NC(=O)C3CCN(S(=O)(=O)c4cccc5nsnc45)CC3)sc2c1	92	15	21	10	32	16	nt	nt
CC(C)Cn1c(/C=N/Nc2nc3ccccc3[nH]2)nc2ccccc21	98	nt	-2	13	-67	5	nt	nt
O=C1CSC(c2ccc(F)cc2)N1c1nc2ccccc2s1 (stereo unspecified)	108	149*	-5	14	-12	9	98*	63*
CC(=O)N1c2ccc(S(=O)(=O)N3CCC(C(=O)NCc4ccc(N(C)C)cc4)CC3)cc2CC1C (stereo unspecified)	nt	1	nt	nt	nt	nt	nt	nt
CCCCn1c(N)c(N(CCOC)C(=O)CSc2nnc(-c3ccco3)n2CC)c(=O)[nH]c1=O	nt	-1	nt	nt	nt	nt	nt	nt
COc1cc(C(=O)Nc2ccc(C)cc2)c2ccccc2n1	nt	43	nt	nt	nt	nt	nt	nt
Cc1c(C)c2ccc(OCC(=O)Nc3ccc(S(N)(=O)=O)cc3)c(C)c2oc1=O	nt	-1	nt	nt	nt	nt	nt	nt
CCOc1ccc(N=C(C)C2=C(O)c3ccccc3C2=O)cc1	nt	3	-7	3	-3	-4	nt	nt
O=[N+]([O-])c1cccc2ccc(/C=C/c3cccc(Br)c3)nc12	95	175*	-2	8	-17	9	121*	25*
Cc1cc(C)c2sc(NC(=O)C3CC3)nc2c1	nt	106*	nt	nt	nt	nt	117*	59*
SMILES	STAT3 activator	AHR act	thrombin 1536	FXIIa inh	KLK5 inh	FXIa inh	AHR act confirm	PXR act counter
Clc1ccc(-c2n[nH]c3c2CCC3)cc1Cl	93	100*	-12	-16	-1	-8	99*	21*
CN(Cc1ccccc1)C(=O)c1ccc(NC(=O)Cc2cccc(NC(=O)C3CCN(C(=O)C4CCCC4)CC3)c2)cc1	nt	0	nt	nt	nt	nt	nt	nt
Cc1ccnc(Nc2nc(-c3ccccc3)cs2)c1	nt	163*	nt	nt	nt	nt	89*	48*
NS(=O)(=O)c1ccc(NC(=O)/C=C/c2ccccc2[N+](=O)[O-])cc1	104	8	-8	11	-7	3	nt	nt
CCOC(=O)C1CCCN(C(=O)c2cc(-c3ccc(C)cc3)on2)C1 (stereo unspecified)	95	-3	1	-5	-14	-5	nt	nt
O=C(Nc1ccc(Cl)cc1)Nc1ccon1	nt	97*	nt	nt	nt	nt	76*	14*
COc1cccc(NC(=S)N2CCN(c3ccccn3)CC2)c1	100	0	-9	1	-12	1	nt	nt
Cc1csc2c(=O)[nH]cnc12	97	-1	-1	2	-3	-5	nt	nt
Clc1cccc(-c2ccc(-c3nc4ccccn4c3NCc3ccccc3)cc2)c1	nt	98*	nt	nt	nt	nt	71*	7
COc1ccccc1NC(=O)c1ccc2[nH]c(C)c(C)c2c1	nt	113*	nt	nt	nt	nt	133*	69*
C=CCc1cccc(/C=N/NC(=O)CNc2ccccc2)c1O	97	90*	46*	-2	-27	-11	69*	47*
CC(C)C(=O)Nc1nc(-c2ccccc2)ns1	93	42	-3	18	-5	8	nt	nt
O=C(Nc1cccc(S(=O)(=O)N2CCCC2)c1)c1ccc2c(c1)OCO2	89	88*	-14	8	-11	-2	64*	209*
S=c1nc(COc2ccccc2)[nH]c2ccccc12	nt	124*	nt	nt	nt	nt	125*	14*
O=c1c2ccccc2ncn1-c1ccc([N+](=O)[O-])cc1Cl	nt	-2	nt	nt	nt	nt	nt	nt
O=C(Nc1cccc(Cl)c1)c1ccncc1	103	17	-10	-2	-1	-4	nt	nt
Cc1cccc(N/C(N)=N/c2nc(C)cc(C)n2)c1	111	81*	6	23	-14	10	50*	12*
CCn1c(-c2sc(-c3ccccc3)nc2C)n[nH]c1=S	96	81*	-6	2	-4	-5	119*	19*
CCOc1ccccc1C(=O)Nc1cccc2ccccc12	nt	88*	nt	nt	nt	nt	63*	34*
COC(=O)C1=CN(c2ccc(F)cc2)C=C(C(=O)OC)C1c1ccc(O)cc1	nt	1	nt	nt	nt	nt	nt	nt

Bioassay records (PubChem BioAssay)
